Test results taken from ChEMBL document CHEMBL1255227, “Novel pyridylmethylamines as highly selective 5-HT(1A) superagonists” (J Med Chem, 2010).

Columns and labels:
[1] = biological target: T1, 5-hydroxytryptamine receptor 1A (Homo sapiens) (UniProt P08908); experiment: Intrinsic activity at human 5-HT1A receptor expressed in CHO cells assessed as increase of serotonin-induced [35S]GTPgammaS binding relative to serotonin; type: functional, cell-based
T1 sequence (whole entry): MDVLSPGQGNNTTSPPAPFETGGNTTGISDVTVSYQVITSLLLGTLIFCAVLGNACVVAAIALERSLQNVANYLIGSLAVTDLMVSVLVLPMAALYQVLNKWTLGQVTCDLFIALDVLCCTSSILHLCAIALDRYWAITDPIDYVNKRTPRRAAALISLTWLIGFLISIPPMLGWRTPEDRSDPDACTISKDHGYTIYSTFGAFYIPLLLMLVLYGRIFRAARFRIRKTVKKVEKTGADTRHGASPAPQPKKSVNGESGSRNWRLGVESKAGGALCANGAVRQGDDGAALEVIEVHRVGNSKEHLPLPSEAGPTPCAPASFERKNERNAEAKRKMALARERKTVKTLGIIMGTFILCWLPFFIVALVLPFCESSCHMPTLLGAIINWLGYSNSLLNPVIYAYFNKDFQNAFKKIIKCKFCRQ
Method in brief: (§1)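 Membranes from CHO cells stably expressing human 5-HT1A were incubated with 0.1 nM [35S]GTPγS and test compound at eight concentrations (0.01-10000 nM), in hexaduplicate. Values come from a mean curve of four experiments. Emax is expressed relative to the maximal serotonin effect.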

[2] = biological target: T2, 5-hydroxytryptamine receptor 1A (Homo sapiens, UniProt P08908); experiment: Intrinsic activity at human 5-HT1A receptor expressed in CHO cells assessed as increase of serotonin-induced [35S]GTPgammaS binding; type: functional, cell-based; method in brief: as §1
T2 sequence (P08908 whole entry): T1 sequence (whole entry)

[3] = Displacement of [3H]WAY-100635 from 5-HT1A receptor in pig cortex membranes; type: cell membranes, Sus scrofa
D(2) dopamine receptor [4] = biological target: T3, D(2) dopamine receptor (Homo sapiens, UniProt P14416); experiment: Displacement of [3H]Spiperone from human dopamine D2 long receptor
Method in brief: (§2)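 Membranes from CHO cells stably expressing the human receptor, at 5-20 μg protein/assay tube, were competed against [3H]spiperone at 0.1-0.4 nM final. […] IC50 came from sigmoid nonlinear regression.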

[5] = Displacement of [3H]Prazosin from adrenergic alpha1 receptor in pig cortex membranes; type: cell membranes, Sus scrofa
D(3) dopamine receptor = D(3) dopamine receptor (Homo sapiens, UniProt P35462); experiment: Displacement of [3H]Spiperone from human dopamine D3 receptor; method in brief: as §2
[6] = Displacement of [3H]RX821002 from adrenergic alpha2 receptor in pig cortex membranes
D(2) dopamine receptor [7] = biological target: T3, D(2) dopamine receptor; experiment: Displacement of [3H]Spiperone from human dopamine D2 short receptor; method in brief: as §2
D(1A) dopamine receptor = D(1A) dopamine receptor (Sus scrofa, UniProt P50130); experiment: Displacement of [3H]SCH23390 from dopamine D1 receptor in pig striatal membranes
[8] = Displacement of [3H]8-OH-DPAT from 5-HT1A receptor in pig cortex membranes; type: cell membranes, Sus scrofa
D(4) dopamine receptor = biological target: T4, D(4) dopamine receptor (Homo sapiens, UniProt P21917); experiment: Displacement of [3H]Spiperone from human dopamine D4.4 receptor; method in brief: as §2
T4 sequence (P21917 whole entry): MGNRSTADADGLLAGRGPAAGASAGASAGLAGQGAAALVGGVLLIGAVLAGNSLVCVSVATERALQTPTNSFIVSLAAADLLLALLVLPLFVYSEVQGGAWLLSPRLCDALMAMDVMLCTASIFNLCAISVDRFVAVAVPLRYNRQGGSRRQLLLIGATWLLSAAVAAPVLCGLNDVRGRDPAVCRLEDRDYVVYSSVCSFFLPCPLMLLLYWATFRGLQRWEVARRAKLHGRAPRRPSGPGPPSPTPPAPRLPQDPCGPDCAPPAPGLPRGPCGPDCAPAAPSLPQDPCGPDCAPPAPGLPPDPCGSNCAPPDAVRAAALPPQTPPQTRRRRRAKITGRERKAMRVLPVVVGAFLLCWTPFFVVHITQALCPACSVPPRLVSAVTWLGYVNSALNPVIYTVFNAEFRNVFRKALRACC

[9] = biological target: 5-hydroxytryptamine receptor 2A (Sus scrofa, UniProt P50129); experiment: Displacement of [3H]Ketanserin from 5-HT2 receptor in pig cortex membranes; type: cell membranes
Mus musculus = experiment: Antinociceptive activity against formalin-induced inflammatory pain in mouse assessed as reduction of paw licking at 1 mg/kg, ip; type: functional; design: scale not given: the % may be the effect or the level left; conditions: route intraperitoneal

Chain of D(1A) dopamine receptor (P50130 whole entry): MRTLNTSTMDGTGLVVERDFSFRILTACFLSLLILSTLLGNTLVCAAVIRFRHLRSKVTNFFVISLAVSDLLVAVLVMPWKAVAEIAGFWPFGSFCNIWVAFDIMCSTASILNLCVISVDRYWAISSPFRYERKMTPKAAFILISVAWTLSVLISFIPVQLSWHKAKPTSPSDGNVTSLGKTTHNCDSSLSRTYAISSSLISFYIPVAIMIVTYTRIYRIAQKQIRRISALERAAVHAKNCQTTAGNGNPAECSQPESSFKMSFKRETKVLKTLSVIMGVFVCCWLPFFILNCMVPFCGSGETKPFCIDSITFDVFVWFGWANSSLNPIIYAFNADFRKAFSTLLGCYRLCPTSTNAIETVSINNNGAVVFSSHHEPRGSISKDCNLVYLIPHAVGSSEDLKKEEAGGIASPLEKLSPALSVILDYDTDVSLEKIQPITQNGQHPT
T3 sequence (P14416 whole entry): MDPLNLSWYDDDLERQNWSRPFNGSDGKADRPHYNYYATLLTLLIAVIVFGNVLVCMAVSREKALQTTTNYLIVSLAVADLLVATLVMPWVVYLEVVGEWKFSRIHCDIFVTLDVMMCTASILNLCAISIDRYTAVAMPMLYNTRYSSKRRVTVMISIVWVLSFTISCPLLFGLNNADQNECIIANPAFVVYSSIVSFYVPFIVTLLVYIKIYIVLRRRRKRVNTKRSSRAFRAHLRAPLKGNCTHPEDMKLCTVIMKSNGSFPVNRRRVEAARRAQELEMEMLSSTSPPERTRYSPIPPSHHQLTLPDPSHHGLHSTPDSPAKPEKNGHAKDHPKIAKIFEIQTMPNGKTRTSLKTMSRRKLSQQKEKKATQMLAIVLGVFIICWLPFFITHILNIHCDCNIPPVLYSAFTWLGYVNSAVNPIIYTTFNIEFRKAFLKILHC
Chain of D(3) dopamine receptor (P35462 whole entry): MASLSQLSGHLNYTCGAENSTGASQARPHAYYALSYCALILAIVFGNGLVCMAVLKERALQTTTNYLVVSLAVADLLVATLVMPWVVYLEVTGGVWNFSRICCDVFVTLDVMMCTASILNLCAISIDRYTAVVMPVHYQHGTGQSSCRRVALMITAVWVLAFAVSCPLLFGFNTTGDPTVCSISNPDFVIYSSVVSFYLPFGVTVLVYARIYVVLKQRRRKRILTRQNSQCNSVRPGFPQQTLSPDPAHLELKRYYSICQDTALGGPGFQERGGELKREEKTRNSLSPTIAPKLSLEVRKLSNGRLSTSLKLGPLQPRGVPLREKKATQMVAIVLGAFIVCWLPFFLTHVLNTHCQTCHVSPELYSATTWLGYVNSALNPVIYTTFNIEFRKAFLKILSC
Chain of 5-hydroxytryptamine receptor 2A (P50129 whole entry): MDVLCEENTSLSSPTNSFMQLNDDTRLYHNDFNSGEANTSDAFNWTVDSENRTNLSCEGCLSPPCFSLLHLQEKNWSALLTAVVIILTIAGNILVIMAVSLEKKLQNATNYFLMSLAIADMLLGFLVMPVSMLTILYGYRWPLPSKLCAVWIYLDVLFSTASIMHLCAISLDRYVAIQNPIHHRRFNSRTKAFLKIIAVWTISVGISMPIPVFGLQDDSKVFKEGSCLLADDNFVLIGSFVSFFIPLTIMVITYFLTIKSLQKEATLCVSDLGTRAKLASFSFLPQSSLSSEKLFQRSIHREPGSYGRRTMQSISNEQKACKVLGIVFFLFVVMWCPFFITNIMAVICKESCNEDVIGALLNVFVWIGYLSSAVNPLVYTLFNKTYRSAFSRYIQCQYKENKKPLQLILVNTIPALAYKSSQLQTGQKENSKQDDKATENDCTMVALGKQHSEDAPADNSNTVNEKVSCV

Row | Emax [1] | EC50 [2] | Ki [3] | SMILES | other results
1 | 100% | 130 nM | 37 nM | Cc1ccc(CNCC2(F)CCN(C(=O)c3cc4sccc4s3)CC2)nc1 | –
2 | 91% | 54 nM | 18 nM | CSc1ccc(C(=O)N2CCC(F)(CNCc3ccc(C)cn3)CC2)s1 | –
3 | 77% | 8.6 nM | 74 nM | Cc1ccc(CN(C)CC2(F)CCN(C(=O)c3ccc(F)c(Cl)c3)CC2)nc1 | –
4 | 104% | 42 nM | 14 nM | Cc1ccc(CNCC2(F)CCN(C(=O)c3ccc(C)s3)CC2)nc1 | –
5 | 96% | 47 nM | 11 nM | Cc1ccc(CNCC2(F)CCN(C(=O)C34CC5CC(CC3C5)C4)CC2)nc1 | –
6 | 104% | 20 nM | 32 nM | Cc1ccc(CNCC2(F)CCN(C(=O)c3sccc3Br)CC2)nc1 | –
7 | 94% | 100 nM | 380 nM | Cc1ccc(CNCC2(F)CCN(C(=O)c3ccc4[nH]ccc4c3)CC2)nc1 | –
8 | 124% | 10 nM | 2.7 nM | Cc1ccc(CNCC2(F)CCN(C(=O)c3csc4ccccc34)CC2)nc1 | Ki (D(2) dopamine receptor [4]): 20000 nM; Ki [5]: 2000 nM; Ki (D(3) dopamine receptor): 8700 nM; Ki [6]: 1700 nM; Ki (D(2) dopamine receptor [7]): 54000 nM; Ki (D(1A) dopamine receptor): 45000 nM; Ki [8]: 0.86 nM; Ki (D(4) dopamine receptor): 460 nM; Ki [9]: 22000 nM
9 | 96% | 13 nM | 15 nM | Cc1ccc(CNCC2(F)CCN(C(=O)c3ccccc3)CC2)nc1 | –
10 | 97% | 59 nM | 25 nM | Cc1ccc(CNCC2(F)CCN(C(=O)c3sc4sccc4c3Cl)CC2)nc1 | –
11 | 103% | 39 nM | 46 nM | Cc1ccc(CNCC2(F)CCN(C(=O)c3cc4ccsc4s3)CC2)nc1 | –
12 | 87% | 34 nM | 64 nM | Cc1ccc(CNCC2(F)CCN(C(=O)c3cc4ccccc4o3)CC2)nc1 | –
13 | 81% | 15 nM | 62 nM | Cc1ccc(CNCC2(F)CCN(C(=O)c3ccco3)CC2)nc1 | Activity (Mus musculus): 35%
14 | 91% | 18 nM | 27 nM | Cc1ccc(CNCC2(F)CCN(C(=O)c3cccs3)CC2)nc1 | Activity (Mus musculus): 45%
15 | 91% | 48 nM | 92 nM | Cc1ccc(CNCC2(F)CCN(C(=O)C34CC5CC(CC(Cl)(C5)C3)C4)CC2)nc1 | –
16 | 99% | 30 nM | 25 nM | Cc1ccc(CNCC2(F)CCN(C(=O)c3sccc3Cl)CC2)nc1 | –
17 | 96% | 35 nM | 26 nM | Cc1ccc(CNCC2(F)CCN(C(=O)c3sccc3C)CC2)nc1 | –
18 | 95% | 62 nM | 17 nM | COc1c(C(=O)N2CCC(F)(CNCc3ccc(C)cn3)CC2)csc1Br | –
19 | 93% | 99 nM | 56 nM | COc1cscc1C(=O)N1CCC(F)(CNCc2ccc(C)cn2)CC1 | –

Row | Emax [1] | EC50 [2] | Ki [3] | SMILES | other results
20 | 90% | 600 nM | 1300 nM | Cc1ccc(CNCC2(F)CCN(C(=O)C34CC5CC(CC(O)(C5)C3)C4)CC2)nc1 | –
21 | 109% | 6.6 nM | 11 nM | Cc1ccc(CNCC2(O)CCN(C(=O)c3ccc(F)c(Cl)c3)CC2)nc1 | –
22 | 101% | 16 nM | 4.2 nM | Cc1ccc(CNCC2(F)CCN(C(=O)c3coc4ccccc34)CC2)nc1 | Ki (D(2) dopamine receptor [4]): 27000 nM; Ki [5]: 2800 nM; Ki (D(3) dopamine receptor): 12000 nM; Ki [6]: 2800 nM; Ki (D(2) dopamine receptor [7]): 28000 nM; Ki (D(1A) dopamine receptor): 48000 nM; Ki [8]: 1.1 nM; Ki (D(4) dopamine receptor): 590 nM; Ki [9]: 53000 nM
23 | 104% | 86 nM | 20 nM | Cc1ccc(CNCC2(F)CCN(C(=O)c3scc4c3CCCC4)CC2)nc1 | –
24 | 110% | 52 nM | 15 nM | Cc1ccc(CNCC2(F)CCN(C(=O)c3ccc4ccccc4c3)CC2)nc1 | –
25 | 102% | 63 nM | 32 nM | Cc1ccc(CNCC2(F)CCN(C(=O)c3sc(Br)c4c3OCCO4)CC2)nc1 | –
26 | 101% | 20 nM | 8.3 nM | Cc1ccc(CNCC2(F)CCN(C(=O)c3cc(C)cs3)CC2)nc1 | –
27 | 98% | 11 nM | 17 nM | Cc1ccc(CNCC2(F)CCN(C(=O)C34CC5CC(CC(C5)C3)C4)CC2)nc1 | –
28 | 80% | 93 nM | 180 nM | Cc1ccc(CNCC2(F)CCN(C(=O)c3cc4ccccn4n3)CC2)nc1 | –
29 | 96% | 310 nM | 93 nM | Cc1ccc(CNCC2(F)CCN(C(=O)c3cnn4ccccc34)CC2)nc1 | –
30 | 116% | 240 nM | 190 nM | Cc1ccc(CNCC2(F)CCN(C(=O)c3cc4ccccc4s3)CC2)nc1 | –
31 | 102% | 50 nM | 18 nM | COc1c(C(=O)N2CCC(F)(CNCc3ccc(C)cn3)CC2)csc1Cl | –
32 | 101% | 46 nM | 21 nM | Cc1ccc(CNCC2(F)CCN(C(=O)c3ccc(Cl)s3)CC2)nc1 | –
33 | 95% | 12 nM | 27 nM | Cc1ccc(CNCC2(F)CCN(C(=O)c3ccsc3)CC2)nc1 | –
34 | 116% | 17 nM | 6.2 nM | Cc1ccc(CNCC2(F)CCN(C(=O)c3cc(Br)cs3)CC2)nc1 | Ki (D(2) dopamine receptor [4]): 73000 nM; Ki [5]: 2300 nM; Ki (D(3) dopamine receptor): 19000 nM; Ki [6]: 3500 nM; Ki (D(2) dopamine receptor [7]): 100000 nM; Ki (D(1A) dopamine receptor): 34000 nM; Ki [8]: 1.8 nM; Ki (D(4) dopamine receptor): 2000 nM; Ki [9]: 18000 nM
35 | 95% | 30 nM | 19 nM | Cc1ccc(CNCC2(F)CCN(C(=O)c3ccc(Br)s3)CC2)nc1 | –
36 | 99% | 240 nM | 182 nM | Cc1ccc(CNCC2(F)CCN(C(=O)c3ccoc3)CC2)nc1 | –
37 | 96% | 26 nM | 19 nM | Cc1ccc(CNCC2(F)CCN(C(=O)C34CCCC(CCC3)C4)CC2)nc1 | –

Row | SMILES | Emax [1] | EC50 [2] | Ki [3] | other results
38 | Cc1ccc(CNC[C@@]2(O)C[C@H]3CC[C@@H](C2)N3C(=O)c2ccccc2)nc1 (stereo in doubt; 38) | < 10% | – | – | –
39 | Cc1ccc(CNC[C@@]2(O)C[C@H]3CC[C@@H](C2)N3C(=O)c2ccccc2)nc1 (stereo in doubt; 34) [listing 1 of 2 here] | 113% | – | – | –
40 | Cc1ccc(CNCC2(O)CC3CCC(C2)N3C(=O)c2ccsc2)nc1 (stereo not drawn) | 101% | 32 nM | 43 nM | –
41 | Cc1ccc(CNCC2(F)CCN(C(=O)c3cc4ccccc4[te]3)CC2)nc1 | 46% | 36 nM | 51 nM | –
42 | Cc1ccc(CNCC2(O)CC3CCC(C2)N3C(=O)c2ccc(F)c(Cl)c2)nc1 (stereo not drawn) | 121% | 18 nM | 17 nM | –
43 | Cc1ccc(CNCC2(F)CCN(C(=O)c3ccc(F)c(Cl)c3)CC2)nc1 [BEFIRADOL] | – | – | 1.1 nM | Ki (D(2) dopamine receptor [4]): 15000 nM; Ki [5]: 4500 nM; Ki (D(3) dopamine receptor): 10000 nM; Ki [6]: 3700 nM; Ki (D(2) dopamine receptor [7]): 46000 nM; Ki (D(1A) dopamine receptor): 26000 nM; Ki [8]: 0.33 nM; Ki (D(4) dopamine receptor): 2000 nM; Ki [9]: 23000 nM
44 | Cc1ccc(CNC[C@@]2(O)C[C@H]3CC[C@@H](C2)N3C(=O)c2ccccc2)nc1 (stereo in doubt; 34) [listing 2 of 2 here] | – | 270 nM | 100 nM | –
